Results reported in ChEMBL document CHEMBL1128448, “Synthesis and antifungal activity of new azole derivatives containing an N-acylmorpholine ring” (1995).
≈ marks a conversion by molar mass, not a printed value.

How the values were obtained:
Candida tropicalis = assay: In vitro evaluation of minimum inhibitory concentration against Candida tropicalis 2.11; assay type: functional; settings: Candida tropicalis; read-out: MIC
Method in brief: (§1)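 Stocks are 800 μg/mL in 50% ethanol. Each plate gets 10 μL of inoculum at 10^5 cfu/mL. Incubation at 25 °C, 48 h for yeasts and 120 h for dermatophytes and molds. Organisms are ATCC strains or clinical isolates.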

Aspergillus fumigatus = assay: In vitro evaluation of minimum inhibitory concentration against Aspergillus fumigatus 33; assay type: functional; method in brief: as §1
Nakaseomyces glabratus = assay: In vitro evaluation of minimum inhibitory concentration against Torulopsis glabrata 78; assay type: functional; method in brief: as §1
Microsporum canis = assay: In vitro evaluation of minimum inhibitory concentration against Microsporum canis 47; assay type: functional; method in brief: as §1
Candida albicans [1] = assay: In vivo evaluation of minimum inhibitory concentration against Candida albicans 406; assay type: functional
Method in brief: (§2)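 Broth macrodilution MIC following NCCLS M27-P, in RPMI-1640 buffered with 0.165 M MOPS. Fluconazole was dissolved in water and other drugs in DMSO. C. parapsilosis ATCC 22019 served as the reference strain in every run. MIC was the lowest concentration giving turbidity at or below the 80% inhibition standard.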

Aspergillus flavus = assay: In vitro evaluation of minimum inhibitory concentration against Aspergillus flavus 19; assay type: functional; settings: Aspergillus flavus; read-out: MIC; method in brief: as §1
Pichia kudriavzevii = assay: In vitro evaluation of minimum inhibitory concentration against Candida krusei 70; assay type: functional; method in brief: as §1
Mus sp. [2] = assay: In vivo evaluation of % survival rate after peroral administration on 9th day at dose 1 mg/kg; assay type: functional; settings: Mus sp., po
Aspergillus niger = assay: In vitro evaluation of minimum inhibitory concentration against Aspergillus niger 18; assay type: functional; settings: Aspergillus niger; read-out: MIC; method in brief: as §1
Candida albicans [3] = assay: In vivo evaluation of minimum inhibitory concentration against Candida albicans 60; assay type: functional; method in brief: as §2
Trichophyton rubrum = assay: In vitro evaluation of minimum inhibitory concentration against Trichophyton rubrum 90; assay type: functional; method in brief: as §1
Mus sp. [4] = assay: In vivo evaluation of % survival rate after peroral administration on 7th day at dose 1 mg/kg; assay type: functional; settings: Mus sp., po
Kluyveromyces marxianus = assay: In vivo Evaluation of minimum inhibitory concentration against Candida pseudotropicalis 13; assay type: functional; method in brief: as §1
Rhodotorula mucilaginosa = assay: In vitro evaluation of minimum inhibitory concentration against Rhodotorula rubra 16; assay type: functional; settings: Rhodotorula mucilaginosa; read-out: MIC; method in brief: as §1
Trichophyton benhamiae = assay: In vitro evaluation of minimum inhibitory concentration against Trichophyton mentagrophytes 23; assay type: functional, Arthroderma benhamiae; method in brief: as §1
Mus sp. [5] = assay: In vivo evaluation of % survival rate after peroral administration on 3rd day at dose 1 mg/kg; assay type: functional; settings: Mus sp., po
Mus sp. [6] = assay: In vivo evaluation of % survival rate after peroral administration on 5th day at dose 1 mg/kg; assay type: functional; settings: Mus sp., po
Candida albicans [7] = assay: In vitro evaluation of minimum inhibitory concentration against Candida albicans 76; assay type: functional; method in brief: as §1
Nannizzia gypsea = assay: In vitro evaluation of minimum inhibitory concentration against Microsporum gypseum 22; assay type: functional; method in brief: as §1
[8] = test system: Meyerozyma guilliermondii; assay: In vitro evaluation of minimum inhibitory concentration against Candida guilliermondii 26; assay type: functional; method in brief: as §1
Candida parapsilosis = assay: In vitro evaluation of minimum inhibitory concentration against Candida parapsilosis 61; assay type: functional; method in brief: as §1
Mus sp. [9] = assay: In vivo evaluation of % survival rate after peroral administration on 5th day at dose 2.5 mg/kg; assay type: functional; settings: route oral, 2.5 mg/kg
Mus sp. [10] = assay: In vivo evaluation of % survival rate after peroral administration on 7th day at dose 2.5 mg/kg; assay type: functional; settings: route oral, 2.5 mg/kg
Mus sp. [11] = assay: In vivo evaluation of % survival rate after peroral administration on 9th day at dose 2.5 mg/kg; assay type: functional; settings: route oral, 2.5 mg/kg
Mus sp. [12] = assay: In vivo evaluation of % survival rate after peroral administration on 3rd day at dose 2.5 mg/kg; assay type: functional; settings: route oral, 2.5 mg/kg
[13] = Candida albicans, read-out: MIC

## C[C@H]1N(C(=O)c2ccc(OCC(F)(F)C(F)F)cc2)C[C@H](O)O[C@@]1(Cn1cncn1)c1ccc(F)cc1F (racemic)
Candida tropicalis
  MIC: 80 µg/mL (≈ 147 µM)
Aspergillus fumigatus; Aspergillus fumigatus, read-out: MIC
  MIC: > 80 µg/mL
Nakaseomyces glabratus; Nakaseomyces glabratus, read-out: MIC
  MIC: > 80 µg/mL
Microsporum canis; Microsporum canis, read-out: MIC
  MIC: > 80 µg/mL
Candida albicans [1]; [13]
  MIC: 1.25 µg/mL (≈ 2.3 µM)
Aspergillus flavus
  MIC: > 80 µg/mL
Pichia kudriavzevii; Pichia kudriavzevii, read-out: MIC
  MIC: > 80 µg/mL
Mus sp. [2]
  survival at 1 mg/kg: 0%
Aspergillus niger
  MIC: > 80 µg/mL
Candida albicans [3]; [13]
  MIC: 5 µg/mL (≈ 9.18 µM)
Trichophyton rubrum; Trichophyton rubrum, read-out: MIC
  MIC: > 80 µg/mL
Mus sp. [4]
  survival at 1 mg/kg: 0%
Kluyveromyces marxianus; Kluyveromyces marxianus, in the assay text read “In vitro” for “In vivo”, read-out: MIC
  MIC: 0.63 µg/mL (≈ 1.16 µM)
Rhodotorula mucilaginosa
  MIC: > 80 µg/mL
Trichophyton benhamiae; Trichophyton benhamiae, read-out: MIC
  MIC: > 80 µg/mL
Mus sp. [5]
  survival at 1 mg/kg: 80%
Mus sp. [6]
  survival at 1 mg/kg: 50%
Candida albicans [7]; [13]
  MIC: 80 µg/mL (≈ 147 µM)
Nannizzia gypsea; Nannizzia gypsea, read-out: MIC
  MIC: > 80 µg/mL
[8]; Meyerozyma guilliermondii, read-out: MIC
  MIC: 80 µg/mL (≈ 147 µM)
Candida parapsilosis; Lodderomyces parapsilosis, read-out: MIC
  MIC: 10 µg/mL (≈ 18.4 µM)

## C[C@H]1N(C(=O)c2ccc(C(F)(F)F)cc2)CCO[C@@]1(Cn1cncn1)c1ccc(F)cc1F (stereo in doubt; (+)-41)
Aspergillus fumigatus
  MIC: >80 µg/mL
Mus sp. [9]
  Survival: 0%
Nakaseomyces glabratus
  MIC: >80 µg/mL
Mus sp. [10]
  Survival: 0%
Microsporum canis
  MIC: >80 µg/mL
Candida albicans [1]
  MIC: >80 µg/mL
Pichia kudriavzevii
  MIC: >80 µg/mL
Candida albicans [3]
  MIC: >80 µg/mL
Trichophyton rubrum
  MIC: 80 µg/mL (≈ 172 µM)
Mus sp. [11]
  Survival: 0%
Kluyveromyces marxianus
  MIC: 10 µg/mL (≈ 21.4 µM)
Trichophyton benhamiae
  MIC: >80 µg/mL
Mus sp. [12]
  Survival: 10%
Candida albicans [7]
  MIC: >80 µg/mL
Nannizzia gypsea
  MIC: >80 µg/mL
[8]
  MIC: >80 µg/mL
Candida parapsilosis
  MIC: >80 µg/mL
